Legend:
[1] = target: 5-hydroxytryptamine receptor 2A (Homo sapiens, UniProt P28223); assay: Displacement of [3H]ketanserin from human recombinant 5HT2A expressed in CHOK1 cells; format: cell-based, CHO-K1
Method in brief: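 Human recombinant 5-HT2A membranes from CHO-K1 cells were incubated with 1 nM [3H]ketanserin, with mianserin defining nonspecific binding. Incubation was 60 min at 27 °C in 50 mM Tris-HCl pH 7.4 with 4 mM CaCl2 and 0.1% ascorbic acid. Filtered on glass fibre presoaked in 0.5% PEI, washed, and counted. IC50 by nonlinear regression from 7–8 concentrations in duplicate.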

[2] = target: T1, 5-hydroxytryptamine receptor 2C (Homo sapiens, UniProt P28335); assay: Displacement of [3H]mesulergine from human recombinant 5HT2C expressed in CHOK1 cells; format: cell-based, CHO-K1
T1 sequence (P28335 whole entry): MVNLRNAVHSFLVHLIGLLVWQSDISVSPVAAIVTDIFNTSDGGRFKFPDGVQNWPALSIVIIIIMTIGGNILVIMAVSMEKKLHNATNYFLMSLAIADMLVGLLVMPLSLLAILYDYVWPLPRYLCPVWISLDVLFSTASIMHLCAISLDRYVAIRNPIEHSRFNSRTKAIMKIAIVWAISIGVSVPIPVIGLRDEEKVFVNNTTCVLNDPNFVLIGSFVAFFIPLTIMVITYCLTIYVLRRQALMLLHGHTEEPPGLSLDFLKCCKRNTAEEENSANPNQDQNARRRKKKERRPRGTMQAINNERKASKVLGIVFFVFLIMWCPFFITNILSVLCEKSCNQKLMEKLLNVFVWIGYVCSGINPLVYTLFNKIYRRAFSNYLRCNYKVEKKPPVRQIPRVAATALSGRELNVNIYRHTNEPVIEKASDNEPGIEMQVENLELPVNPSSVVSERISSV
Method in brief: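 Frozen CHO-K1 membranes with human recombinant 5-HT2C were incubated with 1.3 nM [3H]mesulergine in 50 mM Tris-HCl pH 7.4 with 0.1% ascorbic acid and 4 mM CaCl2 for 60 min at 27 °C. Nonspecific binding was set with 100 mianserin. Stopped by rapid filtration on glass fibre presoaked in 0.5% PEI.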

[3] = target: Sodium-dependent serotonin transporter (Homo sapiens, UniProt P31645); assay: Displacement of [3H]imipramine from human SERT expressed in HEK293 cells; format: cell-based
Sequence of Sodium-dependent serotonin transporter (P31645 whole entry): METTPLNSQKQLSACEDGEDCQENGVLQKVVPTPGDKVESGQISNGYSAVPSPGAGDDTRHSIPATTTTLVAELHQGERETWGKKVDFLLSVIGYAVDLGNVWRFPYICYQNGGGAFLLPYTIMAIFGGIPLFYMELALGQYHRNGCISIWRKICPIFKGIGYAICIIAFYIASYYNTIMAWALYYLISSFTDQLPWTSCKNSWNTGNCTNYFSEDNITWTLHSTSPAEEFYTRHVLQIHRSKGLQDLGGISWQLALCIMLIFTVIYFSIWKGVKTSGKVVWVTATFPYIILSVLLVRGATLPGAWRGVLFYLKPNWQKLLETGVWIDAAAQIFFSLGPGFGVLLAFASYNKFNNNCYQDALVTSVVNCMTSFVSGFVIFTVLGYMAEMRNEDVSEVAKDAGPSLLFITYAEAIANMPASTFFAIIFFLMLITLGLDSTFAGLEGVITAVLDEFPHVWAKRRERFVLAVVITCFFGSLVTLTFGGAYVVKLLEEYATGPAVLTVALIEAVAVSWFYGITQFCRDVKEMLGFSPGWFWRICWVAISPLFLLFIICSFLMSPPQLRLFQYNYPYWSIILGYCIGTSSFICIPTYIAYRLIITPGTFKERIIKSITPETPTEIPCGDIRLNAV
Method in brief: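 Membranes from 293 cells expressing SERT were incubated with 2 nM [3H]imipramine in 50 mM Tris-HCl pH 7.4 with 120 mM NaCl and 5 mM KCl for 30 min at 27 °C. Filtered through glass fibre presoaked in 0.5% PEI, then washed with ice-cold 50 mM Tris-HCl pH 7.4 containing 0.9% NaCl.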

[4] = target: Voltage-gated inwardly rectifying potassium channel KCNH2 (Homo sapiens, UniProt Q12809); assay: Inhibition of human recombinant ERG channel expressed in HEK293 cells
Sequence of Voltage-gated inwardly rectifying potassium channel KCNH2 (Q12809 whole entry): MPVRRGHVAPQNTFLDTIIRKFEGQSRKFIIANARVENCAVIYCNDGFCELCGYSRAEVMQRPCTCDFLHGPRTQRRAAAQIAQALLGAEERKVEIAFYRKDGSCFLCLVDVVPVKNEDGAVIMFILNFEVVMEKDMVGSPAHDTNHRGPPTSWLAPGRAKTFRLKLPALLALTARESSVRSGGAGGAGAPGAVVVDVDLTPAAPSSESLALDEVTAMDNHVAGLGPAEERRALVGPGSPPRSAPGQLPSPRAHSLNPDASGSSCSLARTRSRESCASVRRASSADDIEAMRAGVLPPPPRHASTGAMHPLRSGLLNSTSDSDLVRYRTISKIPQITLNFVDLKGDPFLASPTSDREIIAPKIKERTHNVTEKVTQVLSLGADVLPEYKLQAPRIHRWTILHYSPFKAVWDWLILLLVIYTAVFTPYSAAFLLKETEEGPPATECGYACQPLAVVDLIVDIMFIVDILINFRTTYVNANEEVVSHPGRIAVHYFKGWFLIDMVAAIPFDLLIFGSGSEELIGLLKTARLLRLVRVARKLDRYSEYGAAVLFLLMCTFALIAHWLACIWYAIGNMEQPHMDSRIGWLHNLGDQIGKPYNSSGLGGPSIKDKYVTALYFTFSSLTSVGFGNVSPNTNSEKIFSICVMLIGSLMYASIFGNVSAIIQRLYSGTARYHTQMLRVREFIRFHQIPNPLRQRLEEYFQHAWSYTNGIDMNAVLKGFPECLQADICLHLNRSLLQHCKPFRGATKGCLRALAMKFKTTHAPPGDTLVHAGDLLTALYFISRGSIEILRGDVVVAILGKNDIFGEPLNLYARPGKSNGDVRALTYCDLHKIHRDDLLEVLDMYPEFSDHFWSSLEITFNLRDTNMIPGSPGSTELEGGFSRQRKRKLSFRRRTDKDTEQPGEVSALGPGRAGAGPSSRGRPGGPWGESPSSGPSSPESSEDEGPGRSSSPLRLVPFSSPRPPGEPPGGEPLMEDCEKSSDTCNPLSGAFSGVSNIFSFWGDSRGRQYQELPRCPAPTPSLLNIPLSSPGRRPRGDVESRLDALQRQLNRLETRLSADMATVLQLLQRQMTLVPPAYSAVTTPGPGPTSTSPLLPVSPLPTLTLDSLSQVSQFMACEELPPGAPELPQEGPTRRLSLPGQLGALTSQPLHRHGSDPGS

Mus musculus = assay: Locomotor activity in mouse assessed as distance traveled by animal in horizontal locomotion at 25 mg/kg, po after 60 mins measured for 30 mins by spontaneous locomotor activity; format: functional
Method in brief: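 Mice were dosed orally at 25 mg/kg and acclimated to the chamber for 10 min. Horizontal distance travelled (cm) was then recorded over 30 min by automated video tracking. Testing ran between 09:00 and 17:00 h. Mean ± SEM of 6–7 mice.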

Sequence of 5-hydroxytryptamine receptor 2A (P28223 whole entry): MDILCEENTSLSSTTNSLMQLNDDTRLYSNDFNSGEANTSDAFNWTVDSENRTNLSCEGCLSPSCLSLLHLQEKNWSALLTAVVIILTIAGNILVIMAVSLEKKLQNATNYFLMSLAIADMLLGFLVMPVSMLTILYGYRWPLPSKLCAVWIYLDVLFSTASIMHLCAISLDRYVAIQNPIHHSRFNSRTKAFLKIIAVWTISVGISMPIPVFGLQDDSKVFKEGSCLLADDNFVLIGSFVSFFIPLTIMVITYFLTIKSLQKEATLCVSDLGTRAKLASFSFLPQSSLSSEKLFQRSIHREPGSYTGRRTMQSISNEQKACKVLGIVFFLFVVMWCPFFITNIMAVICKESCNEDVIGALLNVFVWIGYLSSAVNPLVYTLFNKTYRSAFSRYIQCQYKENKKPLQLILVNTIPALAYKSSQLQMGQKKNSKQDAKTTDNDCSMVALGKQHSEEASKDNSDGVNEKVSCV

| Compound | IC50 [1] | IC50 [2] | IC50 [3] | IC50 [4] | Activity (Mus musculus) |
| --- | --- | --- | --- | --- | --- |
| CCCn1c(-c2ccccc2)cc(C(=O)NCCCN2CCN(c3cccc(C(F)(F)F)c3)CC2)c1C | 410 nM | 619 nM | 381 nM |  |  |
| CCCn1c(-c2ccccc2)cc(C(=O)N(C)CCCN2CCN(c3cccc(C)c3C)CC2)c1C | 17 nM | 12 nM | 163 nM | 700 nM |  |
| Cc1cccc(N2CCN(CCNC(=O)c3cc(C(C)(C)C)n(C)c3C)CC2)c1C | 36 nM | 2230 nM | 908 nM | 11800 nM |  |
| CCCn1c(-c2ccccc2)cc(C(=O)NCCCN2CCN(c3cccc(OC)c3)CC2)c1C | 153 nM | 452 nM | 322 nM |  |  |
| CCn1c(-c2ccc(Cl)cc2)cc(C(=O)NCCCN2CCN(c3cccc(Cl)c3Cl)CC2)c1C | 153 nM | 22 nM | 629 nM |  |  |
| CCCn1c(-c2ccccc2)cc(C(=O)NCCCN2CCN(c3cccc(Br)c3)CC2)c1C | 221 nM | 633 nM | 225 nM |  |  |
| CCCn1c(-c2ccccc2)cc(C(=O)NCCCN2CCN(c3ccc(Cl)c(Cl)c3)CC2)c1C | 54 nM | 324 nM | 284 nM |  |  |
| Cc1[nH]c(-c2ccccc2)cc1C(=O)NCCCN1CCN(c2cccc(Cl)c2Cl)CC1 |  |  |  | 100 nM |  |
| Cc1c(C(=O)NCCCN2CCN(c3cccc4cccnc34)CC2)cc(-c2ccccc2)n1C | 352 nM | 233 nM | 22 nM |  |  |
| Cc1c(C(=O)NCCCN2CCN(c3ccncc3)CC2)cc(-c2ccccc2)n1C | 4560 nM | 5260 nM | > 10000 nM |  |  |
| Cc1ccc2cccc(N3CCN(CCCNC(=O)c4cc(-c5ccccc5)n(C)c4C)CC3)c2n1 | 832 nM | 653 nM | 300 nM |  |  |
| CCCn1c(-c2ccccc2)cc(C(=O)NCCCN2CCN(c3cccc(Cl)c3Cl)CC2)c1C |  |  |  | 540 nM |  |
| CCCn1c(-c2ccccc2)cc(C(=O)NCCCN2CCN(c3cccc4cccnc34)CC2)c1C | 210 nM | 420 nM | 82 nM |  |  |
| CCCn1c(-c2ccccn2)cc(C(=O)NCCCN2CCN(c3cccc(Cl)c3Cl)CC2)c1C |  |  |  | 1000 nM |  |
| CCCn1c(-c2ccccc2)cc(C(=O)NCCCN2CCN(c3cc(F)ccc3F)CC2)c1C | 135 nM | 1010 nM | 854 nM |  |  |

Now from value to compound, other results behind:

| IC50 [1] | IC50 [2] | IC50 [3] | Compound | IC50 [4] | Activity (Mus musculus) |
| --- | --- | --- | --- | --- | --- |
|  | 221 nM |  | Cc1[nH]c(-c2ccccn2)cc1C(=O)NCCCN1CCN(c2cccc(Cl)c2Cl)CC1 |  |  |
| 221 nM | 633 nM | 225 nM | Cc1c(C(=O)NCCCN2CCN(c3ccccc3Br)CC2)cc(-c2ccccc2)n1C |  |  |
| 209 nM | 92 nM | 7 nM | Cc1c(C(=O)NCCCN2CCN(c3cccc(Cl)c3Cl)CC2)cc(-c2cccnc2)n1C | 6800 nM |  |
|  | 35 nM |  | Cc1c(C(=O)N(C)CCCN2CCN(c3cccc(Cl)c3Cl)CC2)cc(-c2ccccc2)n1C | 500 nM |  |
|  | 233 nM | 64 nM | Cc1c(Cl)cccc1N1CCN(CCNC(=O)c2cc(-c3ccccc3)n(C)c2C)CC1 |  | 7100 cm |
| 50 nM | 109 nM | 45 nM | Cc1c(C(=O)NCCN2CCN(c3cccc(Cl)c3Cl)CC2)cc(C(C)(C)C)n1C |  |  |
| 386 nM | 1140 nM | 252 nM | Cc1cccc(N2CCN(CCCNC(=O)c3cc(C(C)(C)C)n(C)c3C)CC2)c1C |  |  |
|  | 21 nM |  | CCCn1c(-c2ccccc2)cc(C(=O)N(C)CCCN2CCN(c3cccc(Cl)c3Cl)CC2)c1C |  |  |
| 54 nM | 210 nM | 315 nM | Cc1c(Cl)cccc1N1CCN(CCNC(=O)c2cc(C(C)(C)C)n(C)c2C)CC1 |  | 6217 cm |
| 33 nM | 16 nM | 78 nM | Cc1c(C(=O)NCCN2CCN(c3cccc(Cl)c3Cl)CC2)c(C)n(C)c1-c1ccccc1 |  |  |
